According to the EternaBench riboswitch data:

Test system: MS2 coat protein
Test: apparent Kd, MS2 coat protein; higher = weaker binding; RNA-MaP array; FMN 200 µM where present
Outline: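 Binding was read on Illumina sequencing-chip clusters where stalled E. coli RNA polymerase had transcribed each design. A titration of SNAP-549-labelled MS2 coat protein began at 0.7 or 1.5 nM and doubled to 3 µM, once without ligand and once with constant ligand, in 100 mM Tris-HCl pH 7.5, 80 mM KCl, 4 mM MgCl2, BSA, DTT, yeast tRNA and Tween-20. The apparent Kd is the median of filtered per-cluster binding-curve fits, based on green signal normalised to red-channel RNA signal and control-cluster median Fmax.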

[1] = designed as: OFF switch for flavin mononucleotide, no ligand
[2] = ligand present: flavin mononucleotide, designed as: OFF switch for flavin mononucleotide
[3] = designed as: ON switch for flavin mononucleotide, no ligand
[4] = ligand present: flavin mononucleotide, designed as: ON switch for flavin mononucleotide

UGUUGAUAGCAGAAGGACAUGAGGAUCACCCAUGUAAGGUUACAAAUACAUGUAGGAUAUGCUAUUGACUAAGAGUGAGCGUUC
apparent Kd [1]: 43.4 nM | apparent Kd [2]: 565 nM

UGUUGUAUUACAGGAUAUCUAUGAUUUUAAUUUAGAGAAGGGUAUUCACAUGAGGAUCACCCAUGUAUAUACGAGGAAGUUGUG
apparent Kd [3]: 51.2 nM | apparent Kd [4]: 58.9 nM

UGUUGUAUUACAGGAUAUCUAUUAGUUUUAGUUAGAGAAGGGUAUUCACAUGAGGAUCACCCAUGUAUAUACGAGGAAGUUGUG
apparent Kd [3]: 44.1 nM | apparent Kd [4]: 49.1 nM

UGUUGUUCAGGAUAUGAUGUCUUAUACAUGAGGAUCACCCAUGUGGGUCCUGAUUUGGCGUCAGAAGGGAAUGUUG
apparent Kd [1]: 551 nM | apparent Kd [2]: 569 nM

UGUUUGGGAGGAUAUCCAAUAUAUGACAUGAGGAUCACCCAUGUUUCCACUCGUACCUCCGGAGAAGGCCCUGCGU
apparent Kd [1]: 24.7 nM | apparent Kd [2]: 22 nM

UGUUUUCAUGUAGGAUAUGCUUGUCGUAGAUACGCAGAAGGACAUGAGGAUCACCCAUGUUAAAGCGUCAGAGUAUAGAUUCUU
apparent Kd [1]: 17.9 nM | apparent Kd [2]: 45.6 nM

UGUUUUCAUGUAGGAUAUGCUUGUCGUAGAUACGCAGAAGGACAUGAGGAUCACCCAUGUUAAUGCGACAGAGUAUAGAUUCUU
apparent Kd [1]: 15.3 nM | apparent Kd [2]: 20.6 nM

UUAAAUCAUGUAGGAUAUGCAUGGCGAAGCUACGCAGAAGGACAUGAGGAUCACCCAUGUUAAAGCUACCGAGUUCGGUGGCAA
apparent Kd [1]: 116 nM | apparent Kd [2]: 156 nM

UUAAAUCAUGUAGGAUAUGCAUGGCGAAGCUACGCAGAAGGACAUGAGGAUCACCCAUGUUAUACCUACCCAGUUCGGUGGGAA
apparent Kd [1]: 81 nM | apparent Kd [2]: 241 nM

UUAAAUCAUGUAGGAUAUGCAUGGCGAAGCUACGCAGAAGGACAUGAGGAUCACCCAUGUUAUAGCUACCCAGUUAGGUGGCAA
apparent Kd [1]: 82.2 nM | apparent Kd [2]: 189 nM

UUAAAUCAUGUAGGAUAUGCAUGGCGAAGCUACGCAGAAGGACAUGAGGAUCACCCAUGUUAUAGCUACCCGUUACGGUGGCAA
apparent Kd [1]: 89.1 nM | apparent Kd [2]: 239 nM

UUAAAUCGAAACAUGAGGAUCACCCAUGUGUUGUGGUUAAUAUAGGAUAUGUGUAUACUUUUAUGACAGAAGGAUGAUGAUACU
apparent Kd [3]: 16.2 nM | apparent Kd [4]: 13.2 nM

UUAAUGUGAGGAUAUCAAGUGUGAUAGAGUAAUGGUAAAUAUGAGAAGGCACAUGAGGAUCACCCAUGUUCUUC
apparent Kd [1]: 15.7 nM | apparent Kd [2]: 17.4 nM

UUAAUGUGAGGAUAUCAGGUGUGCUAGAGUACUGGUACAUCUGAGAAGGCACAUGAGGAUCACCCAUGUUCUUC
apparent Kd [1]: 36.9 nM | apparent Kd [2]: 110 nM

UUAAUUAAUUAAUUCGUCAAUUACAUGAGGAUCACCCAUGUAUAGGAUAUGCAGUGGAAUACACUGCAGAAGGAUACAUAGACG
apparent Kd [1]: 22.6 nM | apparent Kd [2]: 41.5 nM

UUAAUUAUACAAGGAUAUCUAUCCUUAUCAAGACUUACAUGAGGAUCACCCAUGUUAAUAUAAUUAGAGAAGGUGUAAAUACAG
apparent Kd [3]: 17.4 nM | apparent Kd [4]: 24.1 nM

UUAAUUCGAAACAUGAGGAUCACCCAUGUGUUGUGGUUAAUAUAGGAUAUGUGGAUACUUUUUUGACAGAAGGAUGAUGGUACU
apparent Kd [3]: 13.3 nM | apparent Kd [4]: 11.6 nM

UUAAUUUGAGGAUAUACAUUUAACCACAUGAGGAUCACCCAUGUAAUAUCAUGUAUUUGUGUAGAAGGCAGAAUGC
apparent Kd [1]: 18.8 nM | apparent Kd [2]: 17.5 nM

UUACAGUGCGGGUAGGAUAUGUAGGGUGGUACAUGAGGAUCACCCAUGUAUCCACCCUUCGACCGGCAGAAGGGCCUAUCACUGC
apparent Kd [3]: 15.9 nM | apparent Kd [4]: 13.6 nM

UUACAUACAAAGGUACAUGAGGAUCACCCAUGUUUGUUGGGAAGAAGGGUAACAGUACUACACAUACAGGAUAUUUCACAAAUA
apparent Kd [3]: 86.8 nM | apparent Kd [4]: 56.4 nM

UUACCACAUGAGGAUCACCCAUGUCAGGAUAUACUAUUAACUACAUUUUCUUAUUUUAGUAGAAGGGACACUUU
apparent Kd [1]: 26 nM | apparent Kd [2]: 23.1 nM

UUACCUCAUGAGAAGGACAUGAGGAUCACCCAUGUAGGAUAUCGUGGGACACUGGAAUUGAAUCUUCGGAUUCAAUAACUGUAU
apparent Kd [3]: 349 nM | apparent Kd [4]: 26.2 nM

UUACCUCAUGAGAAGGACAUGAGGAUCACCCAUGUAGGAUAUCGUGGGAGACUGGUAUUGAAUCUUCGGAUUCAAUACCAGUCU
apparent Kd [3]: 375 nM | apparent Kd [4]: 29.7 nM
